Data: publication PMC2975065 (Journal of molecular biology, 2010)
Read-outs that look alike come from different tables or passages of the source.

Experiments:
[1] = target: DiscI (Discoidin I, isoform A) (Dictyostelium discoideum, UniProt P02886, S2A); experiment: Isothermal titration microcalorimetry; format: binding; settings: ITC; for n (stoichiometry, fitted): n fitted to the curve for high affinity ligands
[2] = target: T1, DiscII (Discoidin II) (Dictyostelium discoideum, UniProt P42530); experiment: Isothermal titration microcalorimetry; format: binding; settings: for -TΔS / -ΔG / -ΔH: DiscII, ITC, 25 °C, ligands marked c only one experiment
T1 sequence (P42530 1-257): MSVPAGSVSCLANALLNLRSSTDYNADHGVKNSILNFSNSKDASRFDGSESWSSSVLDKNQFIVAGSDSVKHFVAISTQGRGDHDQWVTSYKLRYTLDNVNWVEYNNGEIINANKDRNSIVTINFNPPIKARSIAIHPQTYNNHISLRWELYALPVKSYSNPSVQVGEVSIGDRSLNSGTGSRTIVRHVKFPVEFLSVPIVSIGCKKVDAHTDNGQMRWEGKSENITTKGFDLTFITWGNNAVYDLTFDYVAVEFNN
Outline: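 Run on a VP-ITC at 25 °C in 20 mM Tris-HCl pH 7.5, 150 mM NaCl, with sugar and protein in the same buffer. Thirty 10 μL injections of 2–40 mM sugar, 5 min apart, went into 0.15 mM lectin in the cell, stirred at 310 rpm. Sugar-into-buffer controls were run. Data were fitted to a single-site model giving Ka and ΔH (n fixed at 1 for weak ligands), with ΔG and ΔS derived. Runs were at least duplicated, or single where material was short.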

[3] = target: DiscI (Discoidin I) (Dictyostelium discoideum, UniProt P02886, S2A); experiment: Glycan microarray analysis of Alexa 488-labelled DiscI; format: binding; settings: DiscI at 0.04 μg ml^-1; printed glycan arrays version 3.1
Chain of DiscI (Discoidin I) (P02886 whole entry S2A): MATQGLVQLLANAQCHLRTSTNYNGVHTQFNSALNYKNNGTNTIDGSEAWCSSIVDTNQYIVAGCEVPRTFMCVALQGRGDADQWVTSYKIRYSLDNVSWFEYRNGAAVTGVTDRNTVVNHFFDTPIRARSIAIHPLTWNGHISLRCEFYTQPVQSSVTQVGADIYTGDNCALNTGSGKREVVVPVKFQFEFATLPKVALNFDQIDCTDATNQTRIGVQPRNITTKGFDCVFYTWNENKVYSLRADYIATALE

[4] = target: T1, DiscII (Discoidin II); settings: ITC, taken from ref [29]; cited from earlier work
[5] = target: T1, DiscII (Discoidin II); experiment: Glycan microarray analysis of Alexa 488-labelled DiscII; format: binding; settings: DiscII at 0.5 μg ml^-1; printed glycan arrays version 3.1
Outline: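 Recombinant protein labelled with Alexa Fluor 488-TFP following the maker's protocol, then desalted on a polyacrylamide column. Screened on the Consortium for Functional Glycomics printed array v3.1 by the standard procedure, over 0.01–200 μg ml^-1 lectin. Binding read as fluorescence intensity.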

[6] = KD, 20 mM Tris-HCl pH 7.5, 150 mM NaCl, 25 °C, averaged over two or three experiments
[7] = 20 mM Tris-HCl pH 7.5, 150 mM NaCl, 25 °C, averaged over two or three experiments

Chain of DiscI (Discoidin I, isoform A) (P02886 whole entry S2A, canonical isoform): as the sequence (P02886 whole entry S2A) above

Row | SMILES | -TΔS ([1]; 25 °C) | -ΔG ([1]; 25 °C) | -ΔH ([1]; 25 °C) | Kd [1, 6] | Kd [2] | -TΔS [2] | -ΔG [2] | Kd ([1]; Kd) | binding on glycan array (fluorescence intensity, in words) [3] | Kd [1, 7] | other results
1 | CC(=O)N[C@H]1C(O)O[C@H](CO)[C@@H](O[C@@H]2O[C@H](CO)[C@H](O)[C@H](O)[C@H]2O)[C@@H]1O (stereo partly drawn) [Gal1β1-4GlcNAc (LacNAc), Galβ1-4GlcNAc] | 5.57 ± 0.478 kcal/mol | 3.59 ± 0.048 kcal/mol | 9.18 ± 0.526 kcal/mol | 2390 ± 170 µM | 1220 ± 23 µM | 4.9 ± 0.096 kcal/mol | 3.99 ± 0.12 kcal/mol |  |  |  | Kd (in words) [1]: millimolar range
2 | CC(=O)N[C@H]1[C@H](O[C@H]2[C@@H](O)[C@@H](CO)OC(O)[C@@H]2O)O[C@H](CO)[C@H](O)[C@@H]1O (stereo partly drawn) [GalNAcβ1-3Gal] | 6.886 ± 0.669 kcal/mol | 5.86 ± 0.072 kcal/mol | 12.7 ± 0.693 kcal/mol | 49.4 ± 1.5 µM | 1110 µM | 6.88 kcal/mol | 4.02 kcal/mol | ~50 µM | less strongly |  | increase in DiscI affinity when compared to GalNAc monosaccharide [1]: tenfold increase; n (stoichiometry, fitted) [1]: 0.81 ± 0.01; -ΔH [2]: 10.9 kcal/mol
3 | CC(=O)NC1C(OC2C(O)C(CO)OC(O)C2NC(C)=O)OC(CO)C(O)C1O (stereo not drawn) [GlcNAcβ1-3GalNAc (n° 159), GlcNAcβ1-3GalNAc] |  |  |  |  |  |  |  |  | binds |  | 
4 | CC(=O)N[C@H]1C(O)O[C@H](CO)[C@H](O)[C@@H]1O (mixture of isomers) [GalNAc, N-acetylgalactosamine] | 3.18 ± 1.43 kcal/mol | 4.78 ± 0.048 kcal/mol | 7.98 ± 1.39 kcal/mol |  |  |  |  |  |  | 302 ± 27 µM | Kd [1]: 300 µM; -TΔS [4]: 0.837 kcal/mol; -ΔG [4]: 4.02 kcal/mol; -ΔH [4]: 4.85 kcal/mol; Kd [4]: 1120 µM
5 | CC(=O)N[C@H]1[C@H](OC[C@H]2OC(O)[C@H](NC(C)=O)[C@@H](O)[C@H]2O)O[C@H](CO)[C@@H](O[C@@H]2O[C@H](CO)[C@H](O)[C@H](O)[C@H]2O)[C@@H]1O (stereo partly drawn) [Galβ1-4GlcNAcβ1-6GalNAc (n° 149), Galβ1-4GlcNAcβ1-6GalNAc] |  |  |  |  |  |  |  |  |  |  | binding on glycan array (fluorescence intensity, in words) [5]: highest affinity
6 | CO[C@H]1O[C@H](CO)[C@H](O)[C@H](O)[C@H]1O [αMeGalactoside] | 7.29 ± 1.46 kcal/mol | 2.82 ± 0.048 kcal/mol | 10.1 ± 1.41 kcal/mol |  |  |  |  |  |  | 8390 ± 700 µM | 
7 | O=C[C@H](O)[C@@H](O)[C@@H](O)[C@H](O)CO [Galactose, galactose] | 4.09 ± 1.79 kcal/mol | 3.3 ± 0.024 kcal/mol | 7.41 ± 1.77 kcal/mol | 3770 ± 200 µM |  |  |  | 3000 to 4000 µM |  |  | 
8 | CC(=O)N[C@H]1C(O)O[C@H](CO)[C@H](O)[C@@H]1O[C@@H]1O[C@H](CO)[C@H](O)[C@H](O)[C@H]1O (stereo partly drawn) [Gal1β-3GalNAc, Galβ1-3GalNAc] | 4.66 ± 0.359 kcal/mol | 6.24 ± 0.096 kcal/mol | 10.9 ± 0.263 kcal/mol | 27.2 ± 4.6 µM | 1380 µM | 6.21 kcal/mol | 3.9 kcal/mol | 27 µM | binds |  | increase in DiscI affinity when compared to GalNAc monosaccharide [1]: tenfold increase; n (stoichiometry, fitted) [1]: 1.03± 0.01; -ΔH [2]: 10.1 kcal/mol
9 | COC1OC(CO)C(O)C(O)C1O (stereo not drawn) [βMeGalactoside, β–Methyl-galactoside] | 6.19 ± 0.526 kcal/mol | 3.44 ± 0.048 kcal/mol | 9.63 ± 0.574 kcal/mol |  |  |  |  |  |  | 2960 ± 270 µM | -TΔS [4]: 1.6 kcal/mol; -ΔG [4]: 4.16 kcal/mol; -ΔH [4]: 5.81 kcal/mol; Kd [4]: 952 µM
